Screening results: PubChem, The Scripps Research Institute Molecular Screening Center
CHO parental Ca = signal in parental CHO cells, OX1R antagonist counter-screen; 330,000 compounds, 0.63% hits; AID 463079; parental CHO-K1, ATP-induced calcium, Fluo-8 fluorescence; inhibition, % at 5.6 µM;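 active = inhibition above that plate's mean sample inhibition plus 3 SD, cut at about 26% in these data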;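 note: 0% = ATP-challenged DMSO wells and 100% = DMSO wells without ATP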
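Test system: parental CHO cells; detection: calcium-sensitive Fluo-8 fluorescence; evaluation: percent inhibition of calcium signal; also added: ATP as calcium-mobilizing challenge; repeats: one well per compound; control set: ATP-challenged DMSO wells low, unchallenged DMSO wells high; compound: single nominal dose of 5.6 µM per compound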
GalR3 antagonist = human GalR3 antagonism; O60755; HEK293 GalR3-CNG cAMP membrane potential fluorescence; galR3 body fused to GalR1 C-terminus; inhibition, % at 3 µM; 360,000 compounds, 0.44% hits; AID 651719;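 active = inhibition above the screen-wide average plus 3 SD, cut at about 13% in these data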;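 note: forskolin and galanin both at EC90 stimulate the cells; cAMP rise reported by CNG channel membrane potential dye signal; 0% = forskolin plus galanin with DMSO and 100% = forskolin alone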
Target sequence (O60755 1-299 limits assumed): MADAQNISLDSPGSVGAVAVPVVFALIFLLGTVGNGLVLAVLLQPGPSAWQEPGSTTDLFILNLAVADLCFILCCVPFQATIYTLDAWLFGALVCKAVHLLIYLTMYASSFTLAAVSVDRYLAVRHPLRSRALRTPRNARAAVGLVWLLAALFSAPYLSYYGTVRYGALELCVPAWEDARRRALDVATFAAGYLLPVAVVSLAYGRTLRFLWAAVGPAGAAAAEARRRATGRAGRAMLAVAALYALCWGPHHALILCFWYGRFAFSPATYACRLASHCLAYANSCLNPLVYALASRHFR
OX1R antag-1 = human HCRTR1 antagonism; AID 434989; inhibition, % at 5 µM; 330,000 compounds, 0.43% hits; CHO/OX1R cells, Fluo-8 calcium fluorescence, orexin A; O43613;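 active = inhibition above its plate's threshold, mean inhibition of all tested compounds on the plate plus 3 SD, cut at about 37% in these data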;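 note: 0% = orexin A challenge wells and 100% = SB-334867-A antagonist wells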
OX1R antag-2 = blocks the human orexin 1 receptor; O43613; OX1R-expressing cells, FRET antagonist read-out; inhibition, % at 6.6 µM; 330,000 compounds, 1.8% hits; AID 485270; in the data active = inhibition mostly above about 38%, no sharp cut-off; inactive = mostly below about 40%;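 note: 0% = agonist challenge alone and 100% = reference antagonist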
GPR7 antag = human neuropeptides B/W receptor 1 antagonism. 290,000 compounds, 1.1% hits. GPR7-expressing cells, fluorescence antagonist assay. AID 1861. inhibition, % at 4.4 µM. P48145; in the data active = inhibition above about 16%, passing the limit was not always enough;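 note: cells stimulated with the agonist NPW; 0% = agonist with vehicle and 100% = vehicle without agonist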
Target sequence (P48145 whole entry, looked up): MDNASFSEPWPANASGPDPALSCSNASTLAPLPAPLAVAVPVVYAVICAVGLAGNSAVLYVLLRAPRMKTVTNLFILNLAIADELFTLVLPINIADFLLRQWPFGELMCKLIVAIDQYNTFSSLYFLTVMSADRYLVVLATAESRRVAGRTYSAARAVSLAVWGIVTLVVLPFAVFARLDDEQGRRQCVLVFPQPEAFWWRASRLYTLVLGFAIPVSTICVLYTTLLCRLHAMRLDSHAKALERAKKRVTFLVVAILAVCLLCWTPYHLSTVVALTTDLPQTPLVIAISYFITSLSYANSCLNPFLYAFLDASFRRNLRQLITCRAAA
OX1R HTRF confirm = OX1R (human) antagonism, HTRF confirmed; AID 492964; OX1R-expressing cells, HTRF antagonist assay; 1,800 compounds, 49% hits; inhibition, % at 6.6 µM; shares compounds with OX1R antag-2; in the data active = inhibition above about 55%;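 note: CHO cells expressing OX1R stimulated with orexin A at about EC80; 0% = agonist challenge alone and 100% = reference antagonist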
CHO-K1 HTRF cnt = counter-screen for OX1R antagonists: effect in parental CHO-K1 cells; shares compounds with OX1R antag-2; HTRF counterscreen; inhibition, % at 6.6 µM; 1,800 compounds, 48% hits; AID 493232; in the data active = inhibition above about 17%;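 note: 0% = agonist challenge with vehicle and 100% = vehicle alone without agonist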
The depositor's hits bear a star; · = not tested or not shown. This is a sample that favours compounds with a hit; in the whole collection about 3.1% have one here.

SMILES	CHO parental Ca	GalR3 antagonist	OX1R antag-1	OX1R antag-2	GPR7 antag	OX1R HTRF confirm	CHO-K1 HTRF cnt
CCC(CO)Nc1ncc([N+](=O)[O-])cc1C#N (centres undefined)	-3	1	1	27	0	·	·
O=C(Cn1cnc2cc([N+](=O)[O-])ccc2c1=O)NCc1ccccc1	-11	-3	-15	95*	-9	55*	62*
CCN(CC)c1ccc2nc3ccccc3[n+](CC)c2c1	-8	·	1	149*	-17	110*	157*
Cc1ccc(CN2CC(C(=O)N3CCN(c4ccccc4Cl)CC3)CC2=O)cc1 (centres undefined)	-27	-7	-13	5	·	·	·
COc1ccc(-c2cnc3nc[nH]c(=O)c3n2)cc1	8	-1	2	197*	-13	56*	90*
CCn1c(C)c(C(=O)O)c2cc(OC)c3ccccc3c21	-12	-13	-29	99*	2	89*	5
COc1ccc(CN(C)C(=O)c2ccccc2OCc2c(C)noc2C)cc1OC	-14	-3	-18	-1	·	·	·
COc1ccccc1NC(=O)Nc1ccnn1C1CCN(C(=O)c2cscn2)CC1	-9	4	-2	20	11	·	·
CNC1=C(N(C(C)=O)c2ccc(Br)cc2)C(=O)c2ccccc2C1=O	-16	-5	-23	105*	-4	55*	97*
COc1ccc(C(=O)c2ccccc2C(=O)c2ccccc2)cc1	·	-5	·	·	·	·	·
Cc1ccc2nc(Nc3ccccc3)c(/C=N/O)c(=O)n2c1	-22	-2	0	98*	-12	62*	10
O=C(O)C1=C[C@@H](c2ccccc2)C[C@@H](OCCCCO)O1	-8	-1	-14	18	·	·	·
CN1C(=O)/C(=C2/C=Cc3ccccc3N2CCCS(=O)(=O)O)SC1=S	-4	0	3	100*	3	59*	97*
CC(C)(C)c1ccc(-c2nnc(SC3CCOC3=O)n2Cc2ccccc2)cc1 (centres undefined)	-8	-2	-37	84*	8	21	2
CSc1ccc(C(=O)C2CCCN(C(=O)Cc3nonc3C)C2)cc1 (centres undefined)	-8	-3	-9	17	11	·	·
CCn1c(O)c(/C=C2\C=Nc3ccccc32)sc1=O	-20	-1	16	86*	-9	86*	6
O=C(c1ccc(=O)[nH]c1)N(c1ccccc1)C(CCc1ccccc1)c1nc2ccccc2[nH]1 (centres undefined)	·	11	·	·	·	·	·
CC1(C)OC(=O)C(=NNc2ccc(O)cc2)C(=O)O1	23	2	-4	82*	-8	19	24*
COc1ccc(/C=c2\s/c(=C/C(=O)c3ccc(C)cc3)[nH]c2=O)cc1OC	-9	-12	12	82*	-4	84*	19*
CC(C)(C)Cc1c(-c2ccccc2)nc2ccc(Cl)cn12	·	-4	·	·	·	·	·
CC(=O)N1CCN(c2ccc([N+](=O)[O-])cc2C#N)CC1	4	-6	4	100*	-3	38	47*
COCCn1c(=N)c(C(=O)NCc2ccco2)cc2c(=O)n3cc(C)ccc3nc21	-6	1	-21	108*	0	49	69*
O=C(NC1CCCCC1)c1cc(C2CC2)nn1-c1ccccc1	-19	-9	-43	18	·	·	·
O=S(=O)(c1cccc2nsnc12)N1CCN(c2ncccn2)CC1	-17	5	-16	84*	-6	25	20*
N#Cc1cc([N+](=O)[O-])cnc1N(CCO)CCO	-2	-2	-13	82*	-4	34	22*
SMILES	CHO parental Ca	GalR3 antagonist	OX1R antag-1	OX1R antag-2	GPR7 antag	OX1R HTRF confirm	CHO-K1 HTRF cnt
CC(C)Cn1c(N)c(C(=O)COC(=O)CCNS(=O)(=O)c2ccccc2)c(=O)n(C)c1=O	-3	-2	-10	99*	·	22	2
CCC(c1nnnn1CS(=O)(=O)c1ccc(C)cc1)N1CCC(C(N)=O)CC1 (centres undefined)	-2	1	-11	37	-2	·	·
COC(=O)c1cn(NC(=O)Cc2ccc(Cl)c(Cl)c2)c(=O)c2ccccc12	-18	1	-19	87*	-10	81*	8
C=CCN1C(=O)c2ccc(C(=O)N(CCOC)c3c(N)n(CCCC)c(=O)[nH]c3=O)cc2C1=O	27	-5	-10	30	·	·	·
COc1ccc(NC(=O)CN(C)C(=O)C(CCSC)NC(=O)c2ccccc2)cc1 (centres undefined)	-13	-8	-6	2	-13	·	·
Cc1ccc(C(=O)Nc2nnc(S(=O)(=O)Nc3ccccc3C)s2)cc1C	-4	·	-8	23	1	·	·
CCOC(=O)c1cc2c(=O)n3ccccc3nc2n(CC(C)C)c1=NC(=O)c1ccco1	-5	-5	-32	117*	-2	54	40*
CCN(CC)c1ccc2nc3ccc(N)cc3[n+](-c3ccccc3)c2c1	·	-7	·	·	·	·	·
Cc1ccc2sc(N(CCCN(C)C)C(=O)c3nc4ccccc4s3)nc2c1C	-7	-2	-18	14	2	·	·
O=C(/C=C/c1ccc([N+](=O)[O-])cc1)NNC(=O)C1CC1	-1	3	1	137*	-17	49	66*
Cc1cccc(-n2c3nc(=O)[nH]c(=O)c-3cc3cc([N+](=O)[O-])ccc32)c1	2	-2	-6	77*	9	68*	66*
COc1ccc(C(=O)O)cc1NS(=O)(=O)c1cccc2nsnc12	-15	-1	-9	116*	0	42	30*
CSCC[C@H](NC(=O)Cc1ccc(Cl)cc1)C(=O)N1CCC2(CC1)NCCc1[nH]cnc12	1	-6	7	4	-6	·	·
COc1ccc(S(=O)(=O)Nc2ccccc2)cc1	-33	-6	-17	14	·	·	·
COc1ccc(/C=C(\NC(=O)c2ccc(OC)cc2)C(=O)Nc2ccccc2C(=O)O)cc1	-8	-10	-16	8	-5	·	·
COc1ccc(-c2ccc(/C=C3/C(=N)N4C(C)=CSC4=NC3=O)o2)c([N+](=O)[O-])c1	-10	-10	11	91*	-5	58*	18*
COc1c(C)cc(C(=O)C2CCCN(C(=O)c3cccc(-n4cccn4)c3)C2)cc1C (centres undefined)	-9	1	-8	89*	-22	81*	3
COc1ccccc1NC1=C(N2CCCCC2)C(=O)c2ccccc2C1=O	-19	·	7	79*	1	27	31*
COc1cccc(-c2nnc(SCC(=O)Nc3ccc4c(c3)OCCO4)n2Cc2ccco2)c1	-19	-3	24	78*	20	52	5
CCC(=O)N(C1=C(NC)C(=O)c2ccccc2C1=O)C(C)C	-11	-4	-22	80*	-21	66*	64*
Cc1csc(NC(=O)c2cnc3ccccc3n2)n1	-1	-6	-11	113*	5	29	48*
